Calls of active or inactive are those of the source. The calls are words filed in the database; no cut-off is given here.
What was measured:
[1] = Microsomal stability in mouse liver microsomes assessed as parent compound remaining at 4.6 uM preincubated for 15 mins followed by NADPH addition and measured after 60 mins by LC-MS/MS analysis; format: ADME, Microsome; conditions: read-out: Stability
Method in brief: (§1)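 Mouse liver microsome stability; half-life and % parent remaining at 60 min; mean of at least two independent experiments, each in two technical replicates.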

[2] = Half life in mouse liver microsomes at 4.6 uM preincubated for 15 mins followed by NADPH addition and measured up to 60 mins by LC-MS/MS analysis; format: ADME, Microsome; method in brief: as §1
[3] = target: T1, Acid ceramidase (Homo sapiens) (UniProt Q13510); experiment: Inhibition of human acid ceramidase expressed in HEK293 cells up to 10 uM using Rbm14-12 as substrate preincubated for 10 mins followed by substrate addition and measured after 3 hrs by fluorescence assay; format: cell-based
T1 sequence (whole entry): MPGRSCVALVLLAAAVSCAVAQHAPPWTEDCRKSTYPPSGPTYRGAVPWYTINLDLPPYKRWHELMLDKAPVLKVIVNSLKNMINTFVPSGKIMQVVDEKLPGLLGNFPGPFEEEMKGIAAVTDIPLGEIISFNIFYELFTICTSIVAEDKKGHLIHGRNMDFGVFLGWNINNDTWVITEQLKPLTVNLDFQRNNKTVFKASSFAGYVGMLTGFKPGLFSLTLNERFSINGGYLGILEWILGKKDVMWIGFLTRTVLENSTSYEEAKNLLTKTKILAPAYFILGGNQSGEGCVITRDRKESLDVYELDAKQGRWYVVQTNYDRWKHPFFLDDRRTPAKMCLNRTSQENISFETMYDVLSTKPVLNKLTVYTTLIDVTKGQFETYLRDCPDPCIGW

[4] = target: T1, Acid ceramidase (Homo sapiens); experiment: Inhibition of human acid ceramidase expressed in HEK293 cells at 1 uM using Rbm14-12 as substrate preincubated for 10 mins followed by substrate addition and measured after 3 hrs by fluorescence assay; format: cell-based
[5] = target: T1, Acid ceramidase (Homo sapiens); experiment: Inhibition of human acid ceramidase expressed in HEK293 cells at 10 uM using Rbm14-12 as substrate preincubated for 10 mins followed by substrate addition and measured after 3 hrs by fluorescence assay; format: cell-based

With `CCCCCNC(=O)n1c(=O)oc2cc(C3CCN(C)CC3)ccc21` the remaining at 1 h, 4.6 µM [1] was 60%.
`O=C(NCCCCc1ccccc1)n1c2c(oc1=O)CCNC2` gave a half-life at 4.6 µM [2] of under 15 min.
In the case of `O=C1Cc2ccccc2N1C(=O)NCCCCc1ccccc1`, the inhibition [3] is reported as “inactive”.
For `CN1CCC(c2ccc3[nH]c(=O)oc3c2)CC1`, the inhibition [4] was “inactive” and the inhibition [5] was “inactive”.
Work on `O=C(NCCCCc1ccccc1)n1c2c(oc1=O)CNCC2` yielded a half-life at 4.6 µM [2] of under 15 min.
In the case of `O=C1C(=O)N(C(=O)NCCCCc2ccccc2)c2ccccc21`, the inhibition [3] is reported as “inactive”.
